# Values joined by “and” are separate entries in the source; they are usually repeats but may differ in a detail not shown here. Identical values can stand only once.
# Test system: Fibroblast
# Assay: Multiplex assay against human fibroblast
# Assay type: toxicity, cell-based
# How it was run: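 Values for tubulin, mitochondrial-mass and membrane-permeability phenotypes are per cents of cells with healthy nuclei. These cells were identified by CellPathfinder machine-learning gating of live cells that had been stained at seeding with Hoechst33342, BioTracker Green Microtubule Cytoskeleton Dye, MitoTracker Red and Annexin V Alexa Fluor 680 and imaged on a CQ1 microscope at 37°C and 5% CO2 after compound addition. The gating first set Hoechst high-intensity objects apart from normal cells, then split normal cells into healthy, pyknosed or fragmented nuclei, and pyknosed cells into mitotic or apoptotic.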
# [1] = 12 h, 1 µM, compound concentration 1 uM
# [2] = 12 h, 10 µM, compound concentration 10 uM
# [3] = 24 h, 1 µM, compound concentration 1 uM
# [4] = 24 h, 10 µM, compound concentration 10 uM
# [5] = 48 h, 1 µM, compound concentration 1 uM
# [6] = 48 h, 10 µM, compound concentration 10 uM
compound,measurement,setting,value
Cc1cc(C)c(NC(=O)C2CC3CCC2C3)c(C)c1 (stereo not given),Population Apoptotic (%),[1],12% and 10%
same,Population Fragmented Nuclei (%),[1],14.14% and 5.66%
same,Population Healthy Nuclei (%),[1],59.69% and 81.76%
same,Population Hoechst High Intensity Objects (%),[1],0%
same,Population Membrane Permeable-Phenotype (%),[1],3.51% and 5.38%
same,Population Mitochondria Different-Phenotype (%),[1],7.02% and 6.92%
same,Population Mitotic Cells (%),[1],88% and 90%
same,Population Normal (%),[1],100%
same,Population Pyknosed Nuclei (%),[1],26.18% and 12.58%
same,Population Tubulin-Different-Phenotype (%),[1],12.28% and 22.31%
same,Total Cell Count,[1],191 and 159
same,Population Apoptotic (%),[2],10% and 7.69%
same,Population Fragmented Nuclei (%),[2],12.88% and 9.48%
same,Population Healthy Nuclei (%),[2],62.58% and 78.2%
same,Population Hoechst High Intensity Objects (%),[2],0%
same,Population Membrane Permeable-Phenotype (%),[2],3.92% and 3.64%
same,Population Mitochondria Different-Phenotype (%),[2],10.78% and 7.27%
same,Population Mitotic Cells (%),[2],90% and 92.31%
same,Population Normal (%),[2],100%
same,Population Pyknosed Nuclei (%),[2],24.54% and 12.32%
same,Population Tubulin-Different-Phenotype (%),[2],11.76% and 19.39%
same,Total Cell Count,[2],163 and 211
same,Population Apoptotic (%),[3],16.28% and 15.38%
same,Population Fragmented Nuclei (%),[3],13.89% and 7.5%
same,Population Healthy Nuclei (%),[3],66.2% and 84.38%
same,Population Hoechst High Intensity Objects (%),[3],0%
same,Population Membrane Permeable-Phenotype (%),[3],9.09% and 3.7%
same,Population Mitochondria Different-Phenotype (%),[3],5.59% and 6.67%
same,Population Mitotic Cells (%),[3],83.72% and 84.62%
same,Population Normal (%),[3],100%
same,Population Pyknosed Nuclei (%),[3],19.91% and 8.12%
same,Population Tubulin-Different-Phenotype (%),[3],12.59% and 16.3%
same,Total Cell Count,[3],216 and 160
same,Population Apoptotic (%),[4],9.38% and 12%
same,Population Fragmented Nuclei (%),[4],8.88% and 6.07%
same,Population Healthy Nuclei (%),[4],72.19% and 82.24%
same,Population Hoechst High Intensity Objects (%),[4],0%
same,Population Membrane Permeable-Phenotype (%),[4],7.38% and 2.84%
same,Population Mitochondria Different-Phenotype (%),[4],7.38% and 8.52%
same,Population Mitotic Cells (%),[4],90.62% and 88%
same,Population Normal (%),[4],100%
same,Population Pyknosed Nuclei (%),[4],18.93% and 11.68%
same,Population Tubulin-Different-Phenotype (%),[4],22.13% and 22.73%
same,Total Cell Count,[4],169 and 214
same,Population Apoptotic (%),[5],30.77% and 13.33%
same,Population Fragmented Nuclei (%),[5],8.78% and 7.14%
same,Population Healthy Nuclei (%),[5],84.88% and 83.12%
same,Population Hoechst High Intensity Objects (%),[5],0%
same,Population Membrane Permeable-Phenotype (%),[5],1.15% and 5.47%
same,Population Mitotic Cells (%),[5],69.23% and 86.67%
same,Population Normal (%),[5],100%
same,Population Pyknosed Nuclei (%),[5],6.34% and 9.74%
same,Population Tubulin-Different-Phenotype (%),[5],8.62% and 19.53%
same,Total Cell Count,[5],205 and 154
same,Population Apoptotic (%),[6],50% and 17.65%
same,Population Fragmented Nuclei (%),[6],9.04% and 4.07%
same,Population Healthy Nuclei (%),[6],87.77% and 88.24%
same,Population Hoechst High Intensity Objects (%),[6],0%
same,Population Membrane Permeable-Phenotype (%),[6],1.82% and 2.56%
same,Population Mitochondria Different-Phenotype (%),[6],10.91% and 6.15%
same,Population Mitotic Cells (%),[6],50% and 82.35%
same,Population Normal (%),[6],100%
same,Population Pyknosed Nuclei (%),[6],3.19% and 7.69%
same,Total Cell Count,[6],188 and 221
O=C1CSC(=O)N1C(CCc1ccncc1)COc1ccc(-c2cccc([N+](=O)[O-])c2)cc1 (stereo not given),Population Apoptotic (%),[1],15.94% and 18.18%
same,Population Fragmented Nuclei (%),[1],10.47% and 7.01%
same,Population Healthy Nuclei (%),[1],49.42% and 67.29%
same,Population Hoechst High Intensity Objects (%),[1],0%
same,Population Membrane Permeable-Phenotype (%),[1],7.06% and 9.03%
same,Population Mitochondria Different-Phenotype (%),[1],17.65% and 14.58%
same,Population Mitotic Cells (%),[1],84.06% and 81.82%
same,Population Normal (%),[1],100%
same,Population Pyknosed Nuclei (%),[1],40.12% and 25.7%
same,Population Tubulin-Different-Phenotype (%),[1],45.88% and 47.22%
same,Total Cell Count,[1],172 and 214
same,Population Apoptotic (%),[2],20.34% and 45%
same,Population Fragmented Nuclei (%),[2],16.2% and 9.55%
same,Population Healthy Nuclei (%),[2],42.25% and 60.3%
same,Population Hoechst High Intensity Objects (%),[2],0%
same,Population Membrane Permeable-Phenotype (%),[2],16.67% and 33.33%
same,Population Mitochondria Different-Phenotype (%),[2],43.33% and 52.5%
same,Population Mitotic Cells (%),[2],79.66% and 55%
same,Population Normal (%),[2],100%
same,Population Pyknosed Nuclei (%),[2],41.55% and 30.15%
same,Population Tubulin-Different-Phenotype (%),[2],71.67% and 99.17%
same,Total Cell Count,[2],142 and 199
same,Population Apoptotic (%),[3],12.82% and 22.22%
same,Population Fragmented Nuclei (%),[3],15.38% and 8.89%
same,Population Healthy Nuclei (%),[3],63.19% and 75.11%
same,Population Hoechst High Intensity Objects (%),[3],0%
same,Population Membrane Permeable-Phenotype (%),[3],5.22% and 7.69%
same,Population Mitochondria Different-Phenotype (%),[3],13.04% and 14.79%
same,Population Mitotic Cells (%),[3],87.18% and 77.78%
same,Population Normal (%),[3],100%
same,Population Pyknosed Nuclei (%),[3],21.43% and 16%
same,Population Tubulin-Different-Phenotype (%),[3],32.17% and 39.05%
same,Total Cell Count,[3],182 and 225
same,Population Apoptotic (%),[4],30.56% and 30.23%
same,Population Fragmented Nuclei (%),[4],18.75% and 10.08%
same,Population Healthy Nuclei (%),[4],56.25% and 71.85%
same,Population Hoechst High Intensity Objects (%),[4],0%
same,Population Membrane Permeable-Phenotype (%),[4],9.88% and 12.87%
same,Population Mitochondria Different-Phenotype (%),[4],43.21% and 52.05%
same,Population Mitotic Cells (%),[4],69.44% and 69.77%
same,Population Normal (%),[4],100%
same,Population Pyknosed Nuclei (%),[4],25% and 18.07%
same,Population Tubulin-Different-Phenotype (%),[4],86.42% and 97.08%
same,Total Cell Count,[4],144 and 238
same,Population Apoptotic (%),[5],21.43% and 21.21%
same,Population Fragmented Nuclei (%),[5],11.27% and 8.23%
same,Population Healthy Nuclei (%),[5],81.86% and 77.49%
same,Population Hoechst High Intensity Objects (%),[5],0%
same,Population Membrane Permeable-Phenotype (%),[5],1.2% and 3.91%
same,Population Mitochondria Different-Phenotype (%),[5],16.17% and 5.59%
same,Population Mitotic Cells (%),[5],78.57% and 78.79%
same,Population Normal (%),[5],100%
same,Population Pyknosed Nuclei (%),[5],6.86% and 14.29%
same,Population Tubulin-Different-Phenotype (%),[5],25.75% and 37.99%
same,Total Cell Count,[5],204 and 231
same,Population Fragmented Nuclei (%),[6],15.87% and 12.5%
same,Population Healthy Nuclei (%),[6],73.02% and 80.83%
same,Population Hoechst High Intensity Objects (%),[6],0%
same,Population Membrane Permeable-Phenotype (%),[6],13.04% and 19.07%
same,Population Mitochondria Different-Phenotype (%),[6],35.51% and 19.59%
same,Population Mitotic Cells (%),[6],61.9% and 87.5%
same,Population Normal (%),[6],100%
same,Population Pyknosed Nuclei (%),[6],11.11% and 6.67%
same,Population Tubulin-Different-Phenotype (%),[6],84.06% and 98.45%
same,Total Cell Count,[6],189 and 240
Cn1ncnc1COc1nn2c(-c3cc(F)ccc3F)nnc2cc1C(C)(C)C,Population Apoptotic (%),[1],5.08% and 12.9%
same,Population Fragmented Nuclei (%),[1],11.68% and 7.25%
same,Population Healthy Nuclei (%),[1],58.38% and 76.68%
same,Population Hoechst High Intensity Objects (%),[1],0%
same,Population Mitochondria Different-Phenotype (%),[1],6.09% and 8.11%
same,Population Mitotic Cells (%),[1],94.92% and 87.1%
same,Population Normal (%),[1],100%
same,Population Pyknosed Nuclei (%),[1],29.95% and 16.06%
same,Population Tubulin-Different-Phenotype (%),[1],13.04% and 21.62%
same,Total Cell Count,[1],197 and 193
same,Population Apoptotic (%),[2],6.76% and 16.22%
same,Population Healthy Nuclei (%),[2],51.12% and 80%
same,Population Hoechst High Intensity Objects (%),[2],0%
same,Population Mitochondria Different-Phenotype (%),[2],14.04% and 8.67%
same,Population Mitotic Cells (%),[2],93.24% and 83.78%
same,Population Normal (%),[2],100%
same,Population Pyknosed Nuclei (%),[2],33.18% and 15.1%
same,Population Tubulin-Different-Phenotype (%),[2],35.96% and 51.02%
same,Total Cell Count,[2],223 and 245
same,Population Fragmented Nuclei (%),[3],8.72% and 5.03%
same,Population Healthy Nuclei (%),[3],67.89% and 83.42%
same,Population Hoechst High Intensity Objects (%),[3],0%
same,Population Mitochondria Different-Phenotype (%),[3],1.35% and 7.23%
same,Population Mitotic Cells (%),[3],94.12% and 60.87%
same,Population Normal (%),[3],100%
same,Population Pyknosed Nuclei (%),[3],23.39% and 11.56%
same,Population Tubulin-Different-Phenotype (%),[3],10.14% and 19.28%
same,Total Cell Count,[3],218 and 199
same,Population Apoptotic (%),[4],13.24% and 17.24%
same,Population Fragmented Nuclei (%),[4],8.07% and 9.51%
same,Population Healthy Nuclei (%),[4],61.43% and 79.47%
same,Population Hoechst High Intensity Objects (%),[4],0%
same,Population Mitochondria Different-Phenotype (%),[4],11.68% and 10.05%
same,Population Mitotic Cells (%),[4],86.76% and 82.76%
same,Population Normal (%),[4],100%
same,Population Pyknosed Nuclei (%),[4],30.49% and 11.03%
same,Population Tubulin-Different-Phenotype (%),[4],45.99% and 56.46%
same,Total Cell Count,[4],223 and 263
same,Population Fragmented Nuclei (%),[5],7.91% and 5.24%
same,Population Healthy Nuclei (%),[5],84.58% and 83.81%
same,Population Hoechst High Intensity Objects (%),[5],0%
same,Population Mitochondria Different-Phenotype (%),[5],12.15% and 3.41%
same,Population Mitotic Cells (%),[5],68.42% and 91.3%
same,Population Normal (%),[5],100%
same,Population Pyknosed Nuclei (%),[5],7.51% and 10.95%
same,Total Cell Count,[5],253 and 210
same,Population Apoptotic (%),[6],23.08% and 30.77%
same,Population Fragmented Nuclei (%),[6],10.08% and 8.8%
same,Population Healthy Nuclei (%),[6],78.99% and 86%
same,Population Hoechst High Intensity Objects (%),[6],0%
same,Population Mitochondria Different-Phenotype (%),[6],8.51% and 7.44%
same,Population Mitotic Cells (%),[6],76.92% and 69.23%
same,Population Normal (%),[6],100%
same,Population Pyknosed Nuclei (%),[6],10.92% and 5.2%
same,Population Tubulin-Different-Phenotype (%),[6],38.3% and 59.07%
same,Total Cell Count,[6],238 and 250

# Reference: ChEMBL document CHEMBL5724801, “EUbOPEN Chemogenomics Library - Multiplex” (2024)
